Compound activity as filed in PubChem.
mIAP inh: blocks mouse intestinal alkaline phosphatase | purified mouse IAP, CDP-Star luminescence, 30 min | inhibition, % at 10 µM | 330,000 tested, 0.2% active | AID 2806;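 active means inhibition of at least 40% at 10 µM in the primary screen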;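 further: plate controls were DMSO with enzyme for no effect and no enzyme wells for full effect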
hIAP inh: blocks human intestinal alkaline phosphatase; inhibition, % at 10 µM; P09923; purified IAP, CDP-Star luminescence, 30 min; 330,000 tested, 0.12% active;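 active means inhibition reaching a set limit with compound at 10 µM in the primary screen, cut at about 35% in these data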;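 further: plate controls were DMSO wells with enzyme for no effect and no-enzyme buffer wells for full effect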
Target sequence (P09923 whole entry, looked up): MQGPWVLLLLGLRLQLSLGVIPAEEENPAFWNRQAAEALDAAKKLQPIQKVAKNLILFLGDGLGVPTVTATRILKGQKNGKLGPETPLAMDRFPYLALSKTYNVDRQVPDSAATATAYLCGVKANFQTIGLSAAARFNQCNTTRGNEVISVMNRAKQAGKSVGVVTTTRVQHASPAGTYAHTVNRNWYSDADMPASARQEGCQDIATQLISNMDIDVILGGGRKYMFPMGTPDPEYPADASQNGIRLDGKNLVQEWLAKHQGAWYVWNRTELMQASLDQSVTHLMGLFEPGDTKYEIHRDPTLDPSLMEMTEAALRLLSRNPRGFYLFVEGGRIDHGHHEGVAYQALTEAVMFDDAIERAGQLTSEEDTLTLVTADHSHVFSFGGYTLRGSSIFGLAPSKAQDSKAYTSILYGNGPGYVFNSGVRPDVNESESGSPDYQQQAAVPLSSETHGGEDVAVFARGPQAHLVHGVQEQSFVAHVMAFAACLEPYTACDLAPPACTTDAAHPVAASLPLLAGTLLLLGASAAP
bIAP act: increases bovine intestinal alkaline phosphatase activity; purified bovine IAP, CDP-star luminescence, 30 min; active compounds read high; fold of DMSO-control signal, blank-subtracted; 200,000 tested, 0.17% active; activation factor at 20 µM;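 active means activation factor of 2 or more at 20 µM, a signal rise over negative controls twice the positive control's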
hIAP act: human IAP activation. P09923. purified human IAP, CDP-Star luminescence, 30 min; active compounds read high; 1 = vehicle-only enzyme, 0 = enzyme-free background. activation factor at 10 µM. 330,000 tested, 0.16% active. AID 2524;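 active means activation factor of the enzyme at least 2-fold when tested at 20 µM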
mIAP act: increases mouse intestinal alkaline phosphatase activity; muIAP, CDP-Star luminescence, 30 min; active compounds read high; 1 = vehicle-only enzyme signal, 0 = enzyme-free wells; activation factor at 10 µM; 330,000 tested, 0.24% active; AID 2805;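 active means activation factor of at least 2 at 20 µM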
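Assay system: mouse IAP enzyme / Compound: DMSO-dissolved test compounds / Timing: 30 min, room temperature / Measured by: luminescence from enzymatic CDP-Star hydrolysis / Control set: DMSO-only wells, enzyme-free buffer wells as negative control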
bIAP inhibitor: intestinal alkaline phosphatase (bovine) inhibition; inhibition, % at 20 µM; 190,000 tested, under 10 active; purified bovine IAP, CDP-star luminescence, 30 min;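 active means over 50% inhibition of intestinal alkaline phosphatase at 20 µM in the single-dose screen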
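Assay system – bovine IAP enzyme · Quantity – bovine IAP at 1/65,000,000 final dilution · Detection – CDP-star luminescence signal · Times – 30 min reaction at room temperature · Also added – CDP-star substrate at 30 µM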
Active calls of the source: *; i = inactive; / = not tested or not shown. Hits are enriched below; roughly 0.77% of the tested compounds scored in any of these assays.

SMILES	mIAP inh	hIAP inh	bIAP act	hIAP act	mIAP act	bIAP inhibitor
COc1ccc(NC(=O)Nc2ccc3c(c2)C(=O)N([C@H](C)CO)C[C@H](C)[C@@H](CN(C)C(=O)Nc2ccccc2)O3)cc1	-185	-4	/	1	2.9*	/
COc1ccc(-n2cc(CNCCc3cnc[nH]3)c(-c3cccc(F)c3)n2)cc1	-2	-37	2.9*	1.4	1	-190
O=C1C2C3C=CC(C3)C2C(=O)N1c1cccc(-c2nc3ccccc3o2)c1 (stereo unspecified)	-10	-11	3.9*	1.1	1.1	-288
CC(=O)N1CCN(C(=O)COc2ccc(Br)cc2)CC1	3	-12	1	1.1	0.97	2
Fc1ccc(-c2n[nH]c(=S)n2/N=C/c2c[nH]c3ccccc23)cc1	-16	-28	2.1*	1.3	1.2	-113
C[C@H]1CN([C@@H](C)CO)C(=O)c2cccc(NC(=O)Nc3ccc(C(F)(F)F)cc3)c2O[C@@H]1CN(C)S(=O)(=O)c1ccc(Cl)cc1	-111	-2	/	1	2.1*	/
COC(=O)C1Cc2c([nH]c3ccccc23)C2(CCN(Cc3ccccc3)CC2)N1 (stereo unspecified)	-5	-3	/	1	1	/
Cc1ccc(C(=O)N/C(=C/c2ccccc2)C(=O)NCC2CCCO2)cc1 (stereo unspecified)	-2	-12	0.9	1.1	1	5
COC(=O)C(C(=O)OC)c1ncc(C(F)(F)F)cc1Cl	-4	8	2.2*	0.92	1	-124
CCOc1ccc2[nH]c3c(NCCC(C)C)ncnc3c2c1	-122	-61	/	1.6	2.2*	/
CC(C)c1ccc(NC(=O)NC2CC3CCC(C2)N3Cc2cccs2)cc1 (stereo unspecified)	-20	-13	0.8	1.1	1.2	20
O=C(NCC1CCN(c2ccc(S(=O)(=O)N3CCOCC3)cc2)CC1)Nc1ccccc1	-111	-43	/	1.4	2.1*	/
CCN(CC)c1nc(OCCNC(=O)Nc2ccccc2)nc(N(CC)CC)n1	-148	-11	1.4	1.1	2.5*	-42
CN(C)S(=O)(=O)c1ccc(Cl)c(NC(=O)CNC2(C)CCS(=O)(=O)C2)c1 (stereo unspecified)	-5	-21	/	1.2	1.1	/
O=C(c1ccc2c(c1)OCO2)[C@@H]1[C@@H]2C(=O)N(C3CCCCC3)C(=O)[C@@H]2C2c3ccccc3C=CN21 (stereo partly specified)	/	/	1	/	/	2
CCOc1ccc(OCC)c(NC(=O)Nc2ccc3c(c2)N(C)C(=O)CS3)c1	-138	9	1.5	0.91	2.4*	-45
CC(C)(C)c1ccc(/C=N/NC(=S)Nc2cccnc2)cc1	-1	-3	1	1	1	-3
COc1ccc(OCC(=O)N2CCN(C(=O)COc3ccc(Br)cc3)CC2)cc1	74*	11	1	0.89	0.26	5
Nc1ccc(-c2nnn(CC(=O)N3CCCCC3)n2)cc1	1	-12	/	1.1	0.99	/
COc1ccc(NC(=O)Nc2ccc3c(c2)C(=O)N([C@@H](C)CO)C[C@@H](C)[C@@H](CN(C)S(=O)(=O)c2cccs2)O3)cc1	-214	2	/	0.98	3.1*	/
CC(C)c1ccc(NC(=O)C(c2ccccc2)N2CC(=O)Nc3ccccc32)cc1 (stereo unspecified)	-108	3	1.1	0.97	2.1*	-5
Cc1c(OCC(=O)NC2CCN(Cc3ccccc3)CC2)ccc2c3c(c(=O)oc12)CCC3	6	-5	/	1.1	0.94	/
C[C@H](CO)N1C[C@H](C)[C@@H](CN(C)S(=O)(=O)c2cccs2)Oc2ccc(NC(=O)Nc3ccc4c(c3)OCO4)cc2C1=O	-116	2	/	0.98	2.2*	/
CCCCCC(=O)N/N=C/c1ccc([N+](=O)[O-])o1	23	-20	0.9	1.2	0.77	8
O=C1CC(c2ccc(O)cc2)Oc2cc(O)cc(O)c21 (stereo unspecified)	-1	-2	1.1	1	1	-13
SMILES	mIAP inh	hIAP inh	bIAP act	hIAP act	mIAP act	bIAP inhibitor
NC(=O)c1cc(N=Nc2c(N)[nH]n(-c3c(Cl)cc(Cl)cc3Cl)c2=O)ccc1Cl	3	6	1	0.94	0.97	2
O=C(Nc1ccc(N2CCOCC2)cc1)c1ccc2nc(-c3ccco3)c(-c3ccco3)nc2c1	8	-18	0.9	1.2	0.92	14
O=Cc1[nH]c2ccccc2c1N(C(=O)CCl)c1ccc([N+](=O)[O-])cc1	3	35*	/	0.65	0.97	/
COc1ccc(/C=N/NC(=O)c2cnccn2)cc1O	-2	-12	1	1.1	1	-1
CCOC(=O)c1nn(-c2ccccc2Cl)c(=O)cc1OCC(=O)Nc1cccc(OC)c1	5	15	/	0.85	0.95	/
CC(C)N=c1cc2n(-c3ccc(Cl)cc3)c3ccccc3nc-2cc1Nc1ccc(Cl)cc1	35	39*	/	0.61	0.65	/
CC(=O)N1CCN(S(=O)(=O)c2cccc(C(=O)OCc3ccc(C(C)(C)C)cc3)c2)CC1	9	-10	/	1.1	0.91	/
Cc1cc(Cl)ccc1NC(=S)NCc1ccccc1Cl	-162	-10	0.9	1.1	2.6*	8
Nc1ccc(S(=O)(=O)NNC(=O)C(=O)NNc2ccccn2)cc1	27	-166	1.3	2.7*	0.73	-30
O=C(O)c1cc(O)c2c(c1)C(=O)c1cc(O)cc(O)c1C2=O	40*	17	0.9	0.83	0.6	13
O=C(O)c1ccc(N=Nc2c(O)ccc3ncccc23)cc1	13	9	/	0.91	0.87	/
N#C/C(=C\c1ccc(O)c(O)c1)C(=O)N1CCCC1	19	20	0.8	0.8	0.81	23
CC(=O)Nc1ccc2c(c1)N(S(=O)(=O)c1cccs1)CCC2	-2	8	/	0.92	1	/
S=C(NCCc1ccc(Cl)cc1)Nc1ccc(Cl)cc1Cl	-133	6	1	0.94	2.3*	-1
COc1ccc(C[C@H]2CN3C(=NC[C@H]3Cc3ccccc3)N2CCNC(=O)CCC2CCCCC2)cc1	-5	-1	2.4*	1	1	-140
CCOC(=O)N1N=C(c2ccc(OC)cc2)CC1(O)C(F)(F)F (stereo unspecified)	9	-19	1.1	1.2	0.91	-8
Cc1ccc(OCCC(=O)N(CC(=O)Nc2ccccc2C(F)(F)F)Cc2ccco2)cc1	6	-15	/	1.1	0.94	/
COc1cc(C2c3c(oc4ccc(Cl)cc4c3=O)C(=O)N2Cc2ccco2)cc(OC)c1OC (stereo unspecified)	/	/	2.6*	/	/	-164
CCOC(=O)c1cccc(NC(=S)NCc2ccc(C)cc2)c1	-143	-17	0.9	1.2	2.4*	7
Cc1ccccc1-c1nnc(NC(=O)c2cc3ccccc3oc2=O)s1	/	/	0.9	/	/	12
O=C(Nc1cccc(Cl)c1)N1CCN2C(=O)c3ccccc3C12c1ccccc1 (stereo unspecified)	-108	17	1.1	0.83	2.1*	-8
Cc1cc(NCCCn2ccnc2)n2nc(-c3ccc(F)cc3)cc2n1	-2	-22	1.4	1.2	1	-44
CCCCNC(=O)c1cn(CC)c2ccc(S(=O)(=O)N3CCCC3)cc2c1=O	-2	18	/	0.82	1	/
CCOC(=O)c1sc(NC(=O)Nc2ccccc2)cc1C	-71	-18	1.2	1.2	1.7	-22
